According to ChEMBL document CHEMBL4308847, “Discovery, Structure-Activity Relationship, and Biological Characterization of a Novel Series of 6-((1 H-Pyrazolo[4,3- b]pyridin-3-yl)amino)-benzo[ d]isothiazole-3-carboxamides as Positive Allosteric Modulators of the Metabotropic Glutamate Receptor 4 (mGlu4)” (J Med Chem, 2018):

Tests used:
[1] = molecular target: T1, Metabotropic glutamate receptor 4 (Homo sapiens, UniProt Q14833); test: (§1) Positive allosteric modulation of human mGlu4 receptor expressed in CHO cells co-expressing Gqi5 assessed as increase in glutamate-induced calcium mobilization preincubated for 142 secs followed by EC20 glutamate addition and subsequent EC80 glutamate addition after 147 secs by Fluo-4-AM dye based fluorescence assay; format: functional, cell-based
T1 sequence (Q14833 whole entry): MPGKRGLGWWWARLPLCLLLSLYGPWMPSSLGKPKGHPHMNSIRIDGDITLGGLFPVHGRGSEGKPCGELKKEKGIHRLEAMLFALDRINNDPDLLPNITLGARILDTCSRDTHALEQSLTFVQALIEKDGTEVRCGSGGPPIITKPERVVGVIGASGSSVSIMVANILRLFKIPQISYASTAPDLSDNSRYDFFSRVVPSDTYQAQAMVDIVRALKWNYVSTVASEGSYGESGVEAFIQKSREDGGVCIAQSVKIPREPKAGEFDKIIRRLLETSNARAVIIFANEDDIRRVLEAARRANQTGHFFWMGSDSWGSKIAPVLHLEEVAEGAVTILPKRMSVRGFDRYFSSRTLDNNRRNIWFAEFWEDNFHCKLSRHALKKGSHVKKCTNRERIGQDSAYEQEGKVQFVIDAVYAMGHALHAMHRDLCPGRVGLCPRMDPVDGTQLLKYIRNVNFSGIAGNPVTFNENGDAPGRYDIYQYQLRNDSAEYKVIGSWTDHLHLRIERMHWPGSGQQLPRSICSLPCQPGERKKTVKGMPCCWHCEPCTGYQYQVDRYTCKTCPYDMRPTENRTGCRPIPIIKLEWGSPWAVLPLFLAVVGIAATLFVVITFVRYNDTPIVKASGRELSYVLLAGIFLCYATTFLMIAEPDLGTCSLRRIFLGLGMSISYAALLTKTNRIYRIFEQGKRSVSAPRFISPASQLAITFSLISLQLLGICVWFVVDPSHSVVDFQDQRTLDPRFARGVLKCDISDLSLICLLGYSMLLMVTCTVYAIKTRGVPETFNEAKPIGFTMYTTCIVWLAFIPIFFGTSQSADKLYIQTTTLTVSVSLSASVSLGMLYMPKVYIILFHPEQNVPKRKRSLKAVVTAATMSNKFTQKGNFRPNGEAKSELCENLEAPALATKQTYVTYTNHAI
Method in brief: (§2)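 CHO cells expressing human mGlu4 and Gqi5, plated at 30,000 cells/well and grown overnight at 37 °C, 5% CO2. Cells were loaded with 1 μM Fluo-4 AM for 45 min at 37 °C in HBSS/20 mM HEPES/2.5 mM probenecid. Compounds were run as 10-point, 1:3 dilution series. After 142 s, EC20 glutamate was added; 147 s later, EC80 glutamate. Fluorescence was normalized to the maximal glutamate response. EC50 and %Glu Max were fitted by four-parameter logistic, with maximum normalized to PHCCC.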

[2] = molecular target: T1, Metabotropic glutamate receptor 4; test: as §1, with “measured” for “subsequent EC80 glutamate addition”, “assay relative to control” for “assay”; format: functional, cell-based; method in brief: as §2
[3] = Intrinsic clearance in human liver microsomes at 1 uM preincubated for 5 mins followed by NADPH addition measured up to 45 mins by LC-MS/MS analysis; format: ADME, Microsome; settings: read-out: CLH
Method in brief: (§3)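 Intrinsic and predicted hepatic clearance derived from liver microsome incubations.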

[4] = Intrinsic clearance in rat liver microsomes at 1 uM preincubated for 5 mins followed by NADPH addition measured up to 45 mins by LC-MS/MS analysis; format: ADME, Microsome; settings: read-out: CLH; method in brief: as §3
[5] = Fraction unbound in human plasma after 4 hrs by equilibrium dialysis method; format: ADME, cell-free
[6] = Fraction unbound in rat plasma after 4 hrs by equilibrium dialysis method; format: ADME, cell-free
[7] = molecular target: T2, Cytochrome P450 1A2 (Homo sapiens, UniProt P05177); test: Inhibition of CYP1A2 in human liver microsomes using phenacetin as substrate preincubated for 15 mins followed by substrate addition and measured after 8 mins by LC-MS/MS analysis; format: ADME
T2 sequence (P05177 whole entry): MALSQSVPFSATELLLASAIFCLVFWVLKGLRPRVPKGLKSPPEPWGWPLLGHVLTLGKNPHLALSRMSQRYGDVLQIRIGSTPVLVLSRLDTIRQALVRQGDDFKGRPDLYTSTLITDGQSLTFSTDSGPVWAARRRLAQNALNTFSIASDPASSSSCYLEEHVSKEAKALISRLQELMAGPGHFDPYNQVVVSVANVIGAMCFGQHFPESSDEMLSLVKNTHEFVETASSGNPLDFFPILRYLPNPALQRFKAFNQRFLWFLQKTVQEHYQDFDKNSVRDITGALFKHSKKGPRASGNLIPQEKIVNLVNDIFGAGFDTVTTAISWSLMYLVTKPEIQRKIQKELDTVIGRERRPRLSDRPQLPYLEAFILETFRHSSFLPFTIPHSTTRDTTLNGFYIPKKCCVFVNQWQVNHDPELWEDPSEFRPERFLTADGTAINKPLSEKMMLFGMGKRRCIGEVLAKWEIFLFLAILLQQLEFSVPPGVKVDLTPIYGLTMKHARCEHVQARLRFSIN
Method in brief: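 IC50 for CYP1A2 inhibition determined in human liver microsomes using specific probe substrate-metabolite pairs.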

[8] = molecular target: Metabotropic glutamate receptor 4 (Rattus norvegicus, UniProt P31423); test: (§4) Positive allosteric modulation of rat mGlu4 receptor expressed in HEK cells co-expressing GIRK1/2 assessed as increase in glutamate-induced thallium flux preincubated for 140 secs followed by glutamate addition and measured after 2.5 mins by FluoZin-2-AM dye based fluorescence assay; format: cell-based
Chain of Metabotropic glutamate receptor 4 (Rattus norvegicus, UniProt P31423) (P31423 whole entry): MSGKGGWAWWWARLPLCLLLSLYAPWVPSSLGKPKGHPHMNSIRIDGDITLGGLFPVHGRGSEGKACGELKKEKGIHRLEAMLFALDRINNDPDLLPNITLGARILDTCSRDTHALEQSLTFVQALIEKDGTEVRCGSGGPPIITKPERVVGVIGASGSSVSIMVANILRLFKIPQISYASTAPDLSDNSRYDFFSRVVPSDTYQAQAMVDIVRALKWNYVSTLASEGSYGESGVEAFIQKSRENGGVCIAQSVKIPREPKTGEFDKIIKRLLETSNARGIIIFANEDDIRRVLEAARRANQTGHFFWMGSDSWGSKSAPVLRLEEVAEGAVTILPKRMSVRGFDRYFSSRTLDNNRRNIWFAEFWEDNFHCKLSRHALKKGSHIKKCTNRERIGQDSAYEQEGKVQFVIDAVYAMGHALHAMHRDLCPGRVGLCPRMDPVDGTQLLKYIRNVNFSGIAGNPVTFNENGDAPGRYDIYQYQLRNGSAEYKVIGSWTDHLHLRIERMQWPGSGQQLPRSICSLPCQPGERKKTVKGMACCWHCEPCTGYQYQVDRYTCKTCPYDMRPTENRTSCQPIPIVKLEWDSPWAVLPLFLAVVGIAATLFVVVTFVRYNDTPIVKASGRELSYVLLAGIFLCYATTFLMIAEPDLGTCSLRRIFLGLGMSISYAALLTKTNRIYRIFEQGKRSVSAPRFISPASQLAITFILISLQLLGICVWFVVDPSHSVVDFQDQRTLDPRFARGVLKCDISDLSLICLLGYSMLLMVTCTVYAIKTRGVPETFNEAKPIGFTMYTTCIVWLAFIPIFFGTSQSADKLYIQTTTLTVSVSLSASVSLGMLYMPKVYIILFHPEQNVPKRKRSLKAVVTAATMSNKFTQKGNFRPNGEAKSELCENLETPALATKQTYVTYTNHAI
Method in brief: (§5)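 HEK cells co-expressing rat mGlu4 and GIRK1/2 were loaded for 1 h at room temperature with FluoZin-2 AM (330 nM final) in HBSS/20 mM HEPES pH 7.4. Compound was incubated 140 s, then thallium buffer with or without agonist was added. Reading continued for 2.5 min at room temperature. Potency was fitted by four-parameter logistic.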

[9] = molecular target: Metabotropic glutamate receptor 4 (Rattus norvegicus) (UniProt P31423); test: as §4, with “assay relative to control” for “assay”; format: cell-based; method in brief: as §5
Chain of Metabotropic glutamate receptor 4 (Rattus norvegicus) (P31423 whole entry): as above

[10] = Clearance in rat administered as iv cassette dose; format: ADME, organism-based; settings: in vivo
Method in brief: (§6)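 IV cassette in male Sprague-Dawley rats (~300 g, n = 1 per experiment), cannulated in carotid artery and jugular vein and acclimated about one week. Plasma clearance, Vss, t1/2 and MRT were derived.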

[11] = Half life in rat administered as iv cassette dose; format: ADME, organism-based; settings: in vivo; method in brief: as §6

Structure (SMILES)	EC50 [1]	%max [2]	CLint scaled at 1 µM [3]	CLint scaled at 1 µM [4]	fraction unbound at 4 h [5]	fraction unbound at 4 h [6]	IC50 [7]	EC50 [8]	%max [9]	Fu ([5]; 4 h)	Fu ([6]; 4 h)	clearance [10]	half-life [11]
CCc1noc2ccc(Nc3n[nH]c4ncccc34)cc12	> 10000 nM	54%											
CCC(CC)c1noc2cc(Nc3n[nH]c4ncccc34)ccc12	525 nM	97%											
c1cnc2c(Nc3ccc4c(C5CCC5)noc4c3)n[nH]c2c1	851 nM	88%	83.2 mL/min/kg	1220 mL/min/kg	0.026	0.016	1800 nM						
CC(C)Cc1noc2cc(Nc3n[nH]c4cccnc34)ccc12	813 nM	53%											
CC1CC(C)CN(C(=O)c2nsc3cc(Nc4n[nH]c5cccnc45)ccc23)C1 (stereo not given)	447 nM	63%											
FC1(F)CCN(Cc2nsc3cc(Nc4n[nH]c5cccnc45)cnc23)CC1		84%	27.5 mL/min/kg	1080 mL/min/kg			> 30000 nM			Nd(Unstable)	Nd(Unstable)		
c1cnc2[nH]nc(Nc3ccc4c(C5CCCC5)noc4c3)c2c1	2400 nM	60%											
O=C(c1nsc2cc(Nc3n[nH]c4cccnc34)ccc12)N1CCC(F)(F)C1	331 nM	92%											
c1cnc2c(Nc3ccc4c(C5CCC5)noc4c3)n[nH]c2n1	708 nM	102%											
c1cnc2c(Nc3ccc4c(C5CCCC5)noc4c3)n[nH]c2c1	723 nM	87.6%	30.7 mL/min/kg	398 mL/min/kg	0.01	0.007	1200 nM	680 nM	97.9%			62.1 mL/min/kg	1.67 h
FC(F)(F)c1nsc2cc(Nc3n[nH]c4ncccc34)ccc12	794 nM	50%											
CC(C)(O)c1nsc2cc(Nc3n[nH]c4cccnc34)ccc12	1050 nM	98%											
CCc1noc2cc(Nc3n[nH]c4cccnc34)ccc12	1350 nM	72%	69.9 mL/min/kg	204 mL/min/kg	0.027	0.037	< 100 nM						
CC(=O)N1CCC(c2nsc3cc(Nc4n[nH]c5cccnc45)ccc23)CC1		79%	15.8 mL/min/kg	21 mL/min/kg	0.042	0.039	21700 nM	166 nM	98.9%				
CC(C)(C)Cc1noc2cc(Nc3n[nH]c4cccnc34)ccc12	1300 nM	68.9%	7.3 mL/min/kg	86.9 mL/min/kg	0.016	0.022	1100 nM	542 nM	84.8%			43.2 mL/min/kg	1.33 h
CC(C)(C)Cc1nsc2cc(Nc3n[nH]c4ncccc34)ccc12	759 nM	74%											
Cc1noc2cc(Nc3n[nH]c4cccnc34)ccc12	1860 nM	86%											
CC(F)(F)c1noc2cc(Nc3n[nH]c4cccnc34)ccc12	678 nM	58.8%	24.6 mL/min/kg	11 mL/min/kg	0.003	0.017	500 nM	1600 nM	83.8%			27.8 mL/min/kg	1.51 h
CC(C)c1noc2cc(Nc3n[nH]c4cccnc34)ccc12	575 nM	23%											
O=C(C1CC1)N1CCC(c2nsc3cc(Nc4n[nH]c5cccnc45)ccc23)CC1		111%											
CC(C)(C)Cc1noc2cc(Nc3n[nH]c4ncccc34)ccc12	2820 nM	84%											
CC1CCN(C(=O)c2nsc3cc(Nc4n[nH]c5cccnc45)ccc23)CC1	398 nM	80%											

Results, then the compound that gave them:

EC50 [1]	%max [2]	CLint scaled at 1 µM [3]	CLint scaled at 1 µM [4]	fraction unbound at 4 h [5]	fraction unbound at 4 h [6]	IC50 [7]	EC50 [8]	%max [9]	Fu ([5]; 4 h)	Fu ([6]; 4 h)	clearance [10]	half-life [11]	Structure (SMILES)
219 nM	54%	23.6 mL/min/kg	39.3 mL/min/kg	0.054	0.044	500 nM	190 nM	121%					Cc1noc2ccc(Nc3n[nH]c4ncc(F)cc34)cc12
269 nM	70%												CC(C)(C)Cc1nsc2cc(Nc3n[nH]c4cccnc34)ccc12
105 nM	54%	40.2 mL/min/kg	189 mL/min/kg	0.013	0.011	> 30000 nM	158 nM	112%					CC(C)(C)Cc1nsc2cc(Nc3n[nH]c4nccnc34)cnc12
81 nM	76%	28.9 mL/min/kg	176 mL/min/kg	0.009	0.014	400 nM							c1cnc2c(Nc3ccc4c(C5CC5)nsc4c3)n[nH]c2c1
75.9 nM	91%	14.8 mL/min/kg	31.8 mL/min/kg	0.062	0.058	< 100 nM	95.5 nM	105%					Cc1noc2ccc(Nc3n[nH]c4cccnc34)cc12
324 nM	44%	60 mL/min/kg	229 mL/min/kg	0.013	0.034								CC1CN(C(=O)c2nsc3cc(Nc4n[nH]c5cccnc45)ccc23)CC(C)O1 (stereo not given)
22.9 nM	70%												Cc1noc2c(F)cc(Nc3n[nH]c4nccnc34)cc12
129 nM	92%	84.2 mL/min/kg	488 mL/min/kg	0.009	0.019	1000 nM							CCC(CC)c1noc2cc(Nc3n[nH]c4cccnc34)ccc12
68 nM	73%	41.2 mL/min/kg	59.4 mL/min/kg	0.012	0.008	700 nM							c1cnc2c(Nc3ccc4c(C5CC5)nsc4c3)n[nH]c2n1
324 nM	64%												CC(C)(C)c1nsc2cc(Nc3n[nH]c4cccnc34)ccc12
40 nM	77%	35.4 mL/min/kg	127 mL/min/kg	0.035	0.03								CCc1nsc2cc(Nc3n[nH]c4cccnc34)ccc12
275 nM	62%	44.3 mL/min/kg	172 mL/min/kg	0.077	0.059								O=C(c1nsc2cc(Nc3n[nH]c4cccnc34)ccc12)N1CCOCC1
102 nM	57%												CCc1nsc2cc(Nc3n[nH]c4ncccc34)ccc12
117 nM	92%												CCCC(C)c1noc2cc(Nc3n[nH]c4cccnc34)ccc12 (stereo not given)
98 nM	106%												CCC(CC)c1noc2cc(Nc3n[nH]c4nccnc34)ccc12
74 nM	51%	24.7 mL/min/kg	277 mL/min/kg	0.006	0.016	22100 nM							CC(C)(C)Cc1nsc2cc(Nc3n[nH]c4cccnc34)cnc12
